In ChEMBL document CHEMBL1121553, “Substituted 6,7-dihydroimidazo[1,2-a]purin-9(4H)-ones” (J Med Chem, 1980):
pIC50: −log10 of the molar value. In brackets after ≈: the same amount, converted by molar mass. Values belong to the compound of their own block, whether it stands above or below them. Activity calls are given as the source filed them. The rule behind the calls is not given here.

Experiments:
[1] = organism: Cavia porcellus; experiment: In vitro bronchodilator activity in isolated guinea pig tracheal spiral preparation; format: functional; details: Trachea
Summary of the method: (§1)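 Guinea pig tracheal spiral held under 1.0 g tension, equilibrated 90–120 min to maximal spontaneous tonus. One drug concentration per spiral, ≥3 trials per concentration. Relaxation was expressed as % of that produced by papaverine (10 µg/mL) in the same tissue. Concentrations are bath values in µg/mL; the 50%-relaxation concentration was obtained by regression.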

[2] = system: Rattus norvegicus; experiment: In vivo bronchodilator activity in methacholine (intravenous) induced bronchospasm in male Harlan-Sprague-Dawley rats when administered intraduodenally; statistically significant inhibition of < 50% at thr stated dose; format: functional
[3] = system: Rattus norvegicus; experiment: Antiallergic activity by passive cutaneous anaphylaxis test in ovalbumin sensitized male Harlan-Sprague-Dawley rats administered perorally; format: functional; details: po
Summary of the method: (§2)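 Donor rats got egg albumin im (1 mg/rat) plus killed B. pertussis vaccine ip (2 × 10¹⁰ organisms/rat) and were bled 10–12 days later for IgE-rich antiserum. Recipient rats (100–150 g) were sensitized intradermally with 0.1 mL of 1:2.5 and 1:10 antiserum dilutions.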

[4] = organism: Cavia porcellus; experiment: Evaluation of in vitro bronchodilator activity in isolated guinea pig tracheal spiral preparation; format: functional; details: Trachea; summary of the method: as §1
[5] = system: Rattus norvegicus; experiment: In vivo bronchodilator effect on (intravenous) methacholine-induced bronchospasm in male Harlan-Sprague-Dawley rats at 10 mg/kg intraduodenal dose (inactive); format: functional, organism-based; design: dose 10 mg/kg
[6] = system: Rattus norvegicus; experiment: Antiallergic activity was evaluated by inhibition of allergen-induced bronchospasm in male Harlan-Wistar rats when administered intraduodenally 15 min prior to antigen challenge; format: functional; details: intraduodenal
[7] = system: Rattus norvegicus; experiment: Percent inhibition of PCA reaction at 33 mg/kg oral dose after 24 hr r; format: functional
[8] = system: Rattus norvegicus; experiment: Antiallergic activity by passive cutaneous anaphylaxis test in rats by intraduodenal administration; format: functional
Summary of the method: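 Recipient male Harlan-Sprague-Dawley or Wistar rats (100–150 g) received 0.1 mL intradermal antiserum at 1:2.5 and 1:10. Donor antiserum came from rats given egg albumin 1 mg im plus killed B. pertussis 2 × 10¹⁰ ip, bled 10–12 days later. After 48 h, drug went intraduodenally under anesthesia, then iv egg albumin 25 mg/kg with Evans blue 25 mg/kg. Read-out was spot-diameter inhibition versus controls, ≥5 rats/dose; ED50 was estimated.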

[9] = organism: Rattus norvegicus; experiment: Antiallergic activity by passive cutaneous anaphylaxis test in vitro in rats; format: functional
Summary of the method: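 Peritoneal mast cells were lavaged from male Harlan-Sprague-Dawley rats (200–300 g) with HBSS containing 0.1% albumin and 5 mM phosphate. Cells were sensitized with IgE antiserum plus heparin for 2 h at 37 °C, then challenged with egg albumin, drug added simultaneously. After 10 min, histamine was measured fluorimetrically; inhibition versus no-drug release, four trials per concentration.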

[10] = system: Rattus norvegicus; experiment: Antiallergic activity by passive cutaneous anaphylaxis test in rats by intravenous administration; format: functional; summary of the method: as §2
[11] = system: Rattus norvegicus; experiment: Antiallergic activity was evaluated by passive cutaneous anaphylaxis test in egg albumin sensitized male Harlan-Sprague-Dawley rats when administered perorally; format: functional; details: po; summary of the method: as §2
[12] = system: Rattus norvegicus; experiment: In vivo bronchodilator activity in methacholine (intravenous) induced bronchospasm in male Harlan-Sprague-Dawley rats when administered intraduodenally; format: functional
[13] = organism: Rattus norvegicus; experiment: Antiallergic activity in in vitro antigen-induced histamine release from isolated mast cells; format: functional, cell-based
Summary of the method: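 Peritoneal lavage cells from male Harlan-Sprague-Dawley rats (200–300 g), collected in HBSS with 0.1% human albumin and 5 mM phosphate. Cells were sensitized 2 h at 37 °C in rat antiserum with heparin, then challenged with EA; drug was added together with antigen at several concentrations, 4 trials each. After 10 min, histamine was measured fluorimetrically and % inhibition calculated vs drug-free release.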

[14] = system: Rattus norvegicus; experiment: Antiallergic activity by passive cutaneous anaphylaxis test in ovalbumin sensitized male Harlan-Sprague-Dawley rats by oral dose; format: functional; summary of the method: as §2

IC50 [1]: 12.5 µg/mL (≈ 37.2 µM)
SMILES: O=C1c2[nH]cnc2N(Cc2ccc(Cl)c(Cl)c2)C2=NCCN12

IC50 [1]: 5.1 µg/mL (≈ 16 µM)
SMILES: S=C1c2[nH]cnc2N(Cc2ccc(Cl)cc2)C2=NCCN12
ED50 [2]: > 30 mg/kg

IC50 [1]: 14 µg/mL (≈ 46.4 µM)
pIC50 [9]: 3.31
SMILES: O=C1c2[nH]cnc2N(Cc2ccc(Cl)cc2)C2=NCCN12
ED50 [6]: 0.9 mg/kg
inhibition in vivo at 33 mg/kg [7]: 11.5%
ED50 [8]: 8.4 mg/kg
ED50 [10]: 2.4 mg/kg

IC50 [4]: 13.7 µg/mL (≈ 39.4 µM)
SMILES: CSc1nc2c([nH]1)N(Cc1ccc(Cl)cc1)C1=NCCN1C2=O
ED50 [12]: > 30 mg/kg

IC50 [1]: 5.3 µg/mL (≈ 16.8 µM)
SMILES: Cc1nc2c([nH]1)N(Cc1ccc(Cl)cc1)C1=NCCN1C2=O
ED50 [12]: 1.3 mg/kg

IC50 [1]: 49 µg/mL (≈ 162 µM)
SMILES: O=C1c2[nH]cnc2N(Cc2ccccc2Cl)C2=NCCN12

IC50 [4]: 54 µg/mL (≈ 142 µM)
SMILES: O=C1c2[nH]c(Br)nc2N(Cc2ccc(Cl)cc2)C2=NCCN12

IC50 [1]: 17.5 µg/mL (≈ 61.3 µM)
SMILES: O=C1c2[nH]cnc2N(Cc2ccc(F)cc2)C2=NCCN12

More lines, now with the values behind:

SMILES: O=C1c2nc[nH]c2N(Cc2ccccn2)C2=NCCN12
ED50 [3]: > 25 mg/kg
IC50 [1]: 128 µg/mL (≈ 477 µM)

SMILES: O=C1N2CCN=C2c2[nH]cnc2N1Cc1ccc(Cl)cc1
ED50 [2]: > 50 mg/kg

SMILES: CCCCn1cnc2c1C(=O)N1CCN=C1N2Cc1ccc(Cl)cc1
IC50 [1]: 15.5 µg/mL (≈ 43.3 µM)
ED50 [2]: > 10 mg/kg

SMILES: Cn1c(Br)nc2c1C(=O)N1CCN=C1N2Cc1ccc(Cl)cc1
IC50 [4]: 3.9 µg/mL (≈ 9.88 µM)
ED50 [5]: inactive

SMILES: Cc1nc2c([nH]1)C(=O)N1CC(C)N=C1N2Cc1ccc(Cl)cc1 (centres undefined)
ED50 [6]: 1.23 mg/kg
ED50 [11]: 30.2 mg/kg
IC50 [1]: 4.4 µg/mL (≈ 13.3 µM)
ED50 [12]: 1 mg/kg

SMILES: O=C([O-])c1cc(=O)c2c(OCC(O)COc3cccc4oc(C(=O)[O-])cc(=O)c34)cccc2o1.[Na+].[Na+] [CROMOLYN SODIUM]
pIC50 [13]: 5.10
ED50 [10]: 0.29 mg/kg

SMILES: Cc1nc2c([nH]1)C(=O)N1CCN=C1N2CC(C)C
ED50 [6]: 5.4 mg/kg
IC50 [1]: 2.8 µg/mL (≈ 11.3 µM)

SMILES: CCc1nc2c([nH]1)N(CC(C)C)C1=NCCN1C2=O
IC50 [1]: 16.7 µg/mL (≈ 63.9 µM)

SMILES: CC(C)CN1C2=NCCN2C(=O)c2[nH]nnc21
ED50 [3]: > 30 mg/kg
IC50 [1]: ~200 µg/mL (≈ 854 µM)
ED50 [2]: > 30 mg/kg

SMILES: Cn1c(N)nc2c1C(=O)N1CCN=C1N2Cc1ccc(Cl)cc1
IC50 [1]: 4.8 µg/mL (≈ 14.5 µM)
ED50 [2]: > 30 mg/kg

SMILES: CCCCCCCCN1C2=NCCN2C(=O)c2[nH]cnc21
IC50 [4]: 24.5 µg/mL (≈ 84.7 µM)

SMILES: CC(C)CN1C2=NCCN2C(=O)c2[nH]cnc21
ED50 [14]: > 25 mg/kg
IC50 [1]: 6.3 µg/mL (≈ 27 µM)

SMILES: C[C@H]1N=C2N(Cc3ccc(Cl)cc3)c3[nH]cnc3C(=O)N2[C@H]1C
ED50 [6]: 1.7 mg/kg
ED50 [11]: 28.5 mg/kg
IC50 [1]: 0.7 µg/mL (≈ 2.12 µM)
ED50 [12]: 3 mg/kg
